From PubChem
TRAIL sens C8: viability loss with TRAIL in NB7+C8 cells, primary screen, TRAIL sensitizer project, cell-based, ATPlite luminescence. inhibition (viability loss, TRAIL sensitization), % at 10 µM. 360,000 tested, 1% active;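 active = compounds causing at least 50% loss of cell viability in the single-dose screen, relative to plate controls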
STAT3 inh: IL-6 driven STAT3 reporter inhibitors, primary screen, U3A cells, luciferase, luminescence, MLSCN library; IL-6 STAT3-luciferase reporter; host cell line lacks STAT1; inhibition, % at 5.5 µM; 190,000 tested, 0.89% active; AID 862, 2007;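 active = inhibition above the mean inhibition across all screened compounds plus 3 SD, cut at about 44% in these data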;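 note: 0% = DMSO only wells and 100% = 100 µM nifuroxazide control wells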
STAT3 act: IL-6 driven STAT3 reporter potentiators, primary screen, U3A cells, luciferase, luminescence, MLSCN library. IL-6 STAT3-luciferase reporter; 100% = signal with IL-6 EC80 alone. activation (% of control), % at 5.6 µM. 190,000 tested, 0.91% active. AID 871, 2007;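 active = activation above the screen-wide mean of compound activation plus 3 SD, cut at about 130% in these data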;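 note: 0% = background luminescence of wells with medium and substrate only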
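Material: human STAT1-deficient U3A cells with stable STAT3-luciferase reporter / Probe or stimulus: IL-6 stimulus at 33 ng/mL final / Schedule: 1 h compound pre-exposure, 6 h IL-6 stimulation, 37 °C / Technique: luminescence / Read-out basis: percent of IL-6-only median luminescence / Control set: IL-6-only high control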
STAT1 blocker: STAT1 signaling inhibitors, primary screen, cell-based, HTS, luciferase reporter | NIH 3T3 STAT1-luciferase reporter, IFN-gamma, luminescence | inhibition, % at 5.5 µM | 200,000 tested, 0.35% active | AID 920, 2007;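 active = inhibition above a set limit, the mean inhibition across all tested compounds plus 3 SD, cut at about 34% in these data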;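 note: 0% = IFN-gamma with DMSO and 100% = IFN-gamma with 300 µM nifuroxazide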
PPC-1+TRAIL kill: compounds killing PPC-1 cancer cells with TRAIL present, primary screen, TRAIL potentiator project, ATPLite luminescence, uHTS | AID 1443, 2008 | cell killing (% activity), % at 4 µM or 5 µM | 220,000 tested, 0.41% active | PPC-1 cells + TRAIL, ATPLite viability luminescence;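 active = cell killing above 50% in the first pass at 4 µM, then a duplicate retest at 5 µM averaging 50% or more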;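 note: plate controls were cells with TRAIL plus DMSO for no effect and medium-only wells lacking cells for full effect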
Starred values were filed as active, the others as inactive; . = no result shown. The list is not random: actives were taken first. Their share in the collection is about 1.8%.

SMILES	TRAIL sens C8	STAT3 inh	STAT3 act	STAT1 blocker	PPC-1+TRAIL kill
O=c1c2ccccc2oc2ccc(NCCCn3ccnc3)cc12	50*	.	.	.	.
COC(=O)[C@]12CCCCC=C1N(Cc1ccccc1)C(=O)[C@H](CC(=O)NCCC(C)C)C2	-8	.	.	.	.
O=C(Cn1ncc(Cl)c(Cl)c1=O)NC1CCCCC1	96*	.	.	.	.
O=C1C=C(N2CCCCC2)c2ccccc2C1=O	94*	.	.	.	.
Cn1c2ccccc2c(=O)c2c(=O)n(-c3ccccc3)c(C3CCCCC3)nc21	5	-45	134*	0	31
Cn1cc(/C=C/C(=O)c2ccccc2)c2ccccc21	60*	.	.	.	35
Cc1ccc(NC(=S)N2CCN(S(=O)(=O)c3ccc(C)cc3)CC2)cc1	13	.	.	.	.
COC(=O)C12OCC34C(CC5C(C)=C(O)C(=O)CC5(C)C3C(O)C1O)OC(=O)C(OC(=O)C=C(C)C)C24 (stereo not given)	65*	.	.	.	.
COCCCNC(=O)c1c[nH]c2ccc(S(=O)(=O)N3CCc4ccccc43)cc2c1=O	23	20	91	25	22
Nc1ccc(-c2nc3ncccc3o2)c(Cl)c1	53*	26	84	-52	22
O=S(=O)(Nc1nc2ccccc2nc1N1CCc2ccccc2C1)c1ccc(Br)cc1	61*	25	81	-66	56*
Nc1ccccc1C#Cc1ccc([N+](=O)[O-])cc1	26	.	.	.	.
C=C(C)c1cc2c(ccc3ccc(=O)oc32)o1	87*	.	.	.	.
Cc1ccc(C(=O)Nc2cccc(C(=O)O)c2)cc1S(=O)(=O)N1CCOCC1	2	23	81	19	4
O=C(/C=C/c1ccc2c(c1)OCO2)Nc1c(C(=O)O)[nH]c2ccccc12	52*	-24	116	8	50
FC(F)(F)c1cccc(CC2CN(Cc3ccccc3)Cc3ccccc3N2c2cc(Cl)cc(Cl)c2)c1 (stereo not given)	60*	.	.	.	.
O=C(Nc1nc2cc3c(cc2s1)OCCO3)c1cccc(N2C(=O)CCC2=O)c1	-5	.	.	-13	67*
Cc1ccc(N2Cc3ccccc3C2=O)cc1	58*	.	.	.	.
Cc1ccc(C(=O)N2CCN(S(=O)(=O)c3sc(C(=O)O)c(C)c3C(=O)O)CC2)s1	-13	.	.	.	.
O=C1c2ccccc2S(=O)(=O)N1Cc1nc2ccccc2s1	38	61*	50	52*	23
CN(Cc1ccccc1)c1nccn2ccnc12	-25	.	.	.	.
O=c1[nH]cnc2c1nnn2C1OC(CO)C(O)C1O (stereo not given)	21	.	.	.	.
O=Nc1ccc(NO)c2ccccc12	71*	.	.	.	.
COc1ccc(C2c3ccc4ccccc4c3Oc3ncn(CCCN(C)C)c(=N)c32)cc1 (stereo not given)	58*	.	.	.	.
CCOc1ccccc1C=C1CCc2ccccc2C1=O	4	.	.	.	.
SMILES	TRAIL sens C8	STAT3 inh	STAT3 act	STAT1 blocker	PPC-1+TRAIL kill
Cc1ccc(C(=O)NCC(=O)OC(C)C(=O)NC2CCCc3ccccc32)cc1 (stereo not given)	-13	.	.	.	.
CCOC(=O)C1=CCN(S(=O)(=O)c2ccccc2Cl)C1c1cccc(Cl)c1 (stereo not given)	12	.	.	.	.
O=[N+]([O-])c1ccc2c(c1)C(=NO)c1cc(Cl)c(Cl)cc1-2	13	.	.	.	.
Cc1ccc(NC(=O)/C=C/c2ccc(Cl)cc2)nc1	15	-43	140*	-42	21
COC1=CC(=O)c2ccccc2C1=O	88*	.	.	.	.
CSc1ccc(CNC(=O)Cc2ccc(NC(=O)C3=C(C)OCCS3)cc2)cc1	59*	.	.	.	.
C[C@@H]1C[C@@H]2OC(=O)[C@]3(C)[C@H]2[C@@H](OC3(C)O)[C@]2(C)C(=O)C=C[C@H]12 (stereo not given in full)	2	.	.	.	2
Cc1cccc(C)c1Nc1nnc(SCc2nc3ccccc3s2)s1	9	-36	130	-27	24
COc1ccc(C(=O)NCc2cn3cccc(C)c3n2)cc1OC	60*	3	105	4	33
CCCCCc1ccc(OCCC[n+]2ccccc2)c(CCCCC)c1	30	.	.	.	46
COc1ccc(C(=O)n2c(N)nc3ccccc32)cc1OC	7	.	.	.	.
CC(C)(C)c1ccc(O)c(O)c1	-19	.	.	.	.
Cc1nc2c(-c3ccccc3)c(C)nn2c(N)c1-c1ccccc1	44	10	94	-65	19
O=S(=O)(Nc1cc(Sc2cccc3cccnc23)c(O)c2ccccc12)c1ccc(F)cc1	.	-96	184*	-45	34
Cc1ccc(Cl)cc1NC1=C/C(=N\S(=O)(=O)c2cccs2)c2ccccc2C1=O	92*	-28	132	-2	-7
O=C(/C=C/C(Cl)(Cl)Cl)Nc1ccc(Cl)cc1	93*	.	.	.	.
CN(C)c1ccc(C(=O)Nc2nc3c(s2)CCCC3)cc1	55*	40	71	-21	39
CCCCC1(C)NC(=O)N(CC(=O)Nc2ccc(Cl)cc2C)C1=O (stereo not given)	-5	.	.	.	.
Cc1cc(Nc2ccc(C)c(Cl)c2)nc(N2CCOCC2)n1	8	.	.	.	-2
COc1ccc(-n2ncc3c(N4CCN(c5cccc(C)c5C)CC4)ncnc32)cc1	9	.	.	.	.
O=C(O)CCCC(=O)Nc1ccc2c(c1)oc1ccccc12	3	.	.	.	.
CC(=O)c1sc(NC(=O)c2ccc(C(C)(C)C)cc2)nc1C	55*	29	80	-34	27
CCOC(=O)C1=CCN(S(=O)(=O)c2ccccc2Cl)C1c1cccc(F)c1 (stereo not given)	71*	.	.	.	.
Cc1ccc2c(c1)C(c1ccccc1)N(C(=O)c1ccc(Br)o1)CC(=O)N2 (stereo not given)	0	-38	135*	8	-6
Cc1cccc(C2c3[nH]c4ccccc4c3CCN2C(=O)Cc2nc(-c3ccccc3)n[nH]2)n1 (stereo not given)	-13	-23	125	1	-8
